Source: ChEMBL document CHEMBL2062453, “Lead optimization through VLAK protocol: new annelated pyrrolo-pyrimidine derivatives as antitumor agents” (2012)

Experiments:
Assay type in all cases: functional
[1] = system: A498; experiment: Cytotoxicity against human A498 cells assessed as cell growth at 10 uM after 48 hrs by SRB assay relative to control; details: A498, 48 h, read-out: Activity
Procedure, shortened: (§1)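 NCI primary screen of about 60 human tumour lines. Cells inoculated and preincubated, then a single test concentration added and cultures incubated 48 h. Result given as percent growth (G%) of treated versus untreated control cells.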

[2] = system: HOP-62; experiment: Cytotoxicity against human HOP62 cells assessed as cell growth at 10 uM after 48 hrs by SRB assay relative to control; details: HOP-62, 48 h, read-out: Activity; procedure, shortened: as §1
[3] = system: U-251; experiment: Cytotoxicity against human U251 cells assessed as cell growth at 10 uM after 48 hrs by SRB assay relative to control; details: U-251, 48 h, read-out: Activity
Procedure, shortened: (§2)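 NCI single-dose primary screen across about 60 human tumour lines. Each line was inoculated and preincubated on microtiter plates, then exposed to one concentration of agent for 48 h. Growth is reported as percent growth (G%) of treated cells versus untreated control cells.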

[4] = system: KM12; experiment: Cytotoxicity against human KM12 cells assessed as cell growth at 10 uM after 48 hrs by SRB assay relative to control; details: KM12, 48 h, read-out: Activity; procedure, shortened: as §1
[5] = system: Hs-578T; experiment: Cytotoxicity against human Hs578T cells assessed as cell growth at 10 uM after 48 hrs by SRB assay relative to control; details: read-out: Activity; procedure, shortened: as §1
[6] = system: NCI-H226; experiment: Cytotoxicity against human NCI-H226 cells assessed as cell growth at 10 uM after 48 hrs by SRB assay relative to control; details: NCI-H226, 48 h, read-out: Activity
[7] = system: CAKI-1; experiment: Cytotoxicity against human Caki1 cells assessed as cell growth at 10 uM after 48 hrs by SRB assay relative to control; details: CAKI-1, 48 h, read-out: Activity; procedure, shortened: as §1
[8] = system: NCI-H322M; experiment: Cytotoxicity against human NCI-H322M cells assessed as cell growth at 10 uM after 48 hrs by SRB assay relative to control; details: read-out: Activity
[9] = system: EKVX; experiment: Cytotoxicity against human EKVX cells assessed as cell growth at 10 uM after 48 hrs by SRB assay relative to control; details: read-out: Activity; procedure, shortened: as §1
[10] = system: Malme-3M; experiment: Cytotoxicity against human MALME-3M cells assessed as cell growth at 10 uM after 48 hrs by SRB assay relative to control; details: read-out: Activity; procedure, shortened: as §1
[11] = system: SK-OV-3; experiment: Cytotoxicity against human SKOV3 cells assessed as cell growth at 10 uM after 48 hrs by SRB assay relative to control; details: SK-OV-3, 48 h, read-out: Activity
[12] = system: SW-620; experiment: Cytotoxicity against human SW620 cells assessed as cell growth at 10 uM after 48 hrs by SRB assay relative to control; details: SW-620, 48 h, read-out: Activity; procedure, shortened: as §2
[13] = system: NCI-H460; experiment: Cytotoxicity against human NCI-H460 cells assessed as cell growth at 10 uM after 48 hrs by SRB assay relative to control; details: NCI-H460, 48 h, read-out: Activity
[14] = system: HOP-92; experiment: Cytotoxicity against human HOP92 cells assessed as cell growth at 10 uM after 48 hrs by SRB assay relative to control; details: HOP-92, 48 h, read-out: Activity; procedure, shortened: as §1
[15] = system: HT-29; experiment: Cytotoxicity against human HT-29 cells assessed as cell growth at 10 uM after 48 hrs by SRB assay relative to control; details: HT-29, 48 h, read-out: Activity; procedure, shortened: as §1
[16] = system: OVCAR-3; experiment: Cytotoxicity against human OVCAR3 cells assessed as cell growth at 10 uM after 48 hrs by SRB assay relative to control; details: OVCAR-3, 48 h, read-out: Activity
[17] = system: HCT-116; experiment: Cytotoxicity against human HCT116 cells assessed as cell growth at 10 uM after 48 hrs by SRB assay relative to control; details: HCT-116, 48 h, read-out: Activity; procedure, shortened: as §1
[18] = system: MOLT-4; experiment: Cytotoxicity against human MOLT4 cells assessed as cell growth at 10 uM after 48 hrs by SRB assay relative to control; details: MOLT-4, 48 h, read-out: Activity
[19] = system: T47D; experiment: Cytotoxicity against human T47D cells assessed as cell growth at 10 uM after 48 hrs by SRB assay relative to control; details: read-out: Activity; procedure, shortened: as §2
[20] = system: MCF7; experiment: Cytotoxicity against human MCF7 cells assessed as cell growth at 10 uM after 48 hrs by SRB assay relative to control; details: MCF7, 48 h, read-out: Activity; procedure, shortened: as §1
[21] = system: HCT-15; experiment: Cytotoxicity against human HCT15 cells assessed as cell growth at 10 uM after 48 hrs by SRB assay relative to control; details: HCT-15, 48 h, read-out: Activity; procedure, shortened: as §1
[22] = system: SK-MEL-5; experiment: Cytotoxicity against human SK-MEL-5 cells assessed as cell growth at 10 uM after 48 hrs by SRB assay relative to control; details: SK-MEL-5, 48 h, read-out: Activity
[23] = system: IGROV-1; experiment: Cytotoxicity against human IGROV1 cells assessed as cell growth at 10 uM after 48 hrs by SRB assay relative to control; details: IGROV-1, 48 h, read-out: Activity; procedure, shortened: as §1
[24] = system: UACC-257; experiment: Cytotoxicity against human UACC257 cells assessed as cell growth at 10 uM after 48 hrs by SRB assay relative to control; details: UACC-257, 48 h, read-out: Activity; procedure, shortened: as §2
[25] = system: RPMI-8226; experiment: Cytotoxicity against human RPMI8226 cells assessed as cell growth at 10 uM after 48 hrs by SRB assay relative to control; details: RPMI-8226, 48 h, read-out: Activity
[26] = system: DU-145; experiment: Cytotoxicity against human DU145 cells assessed as cell growth at 10 uM after 48 hrs by SRB assay relative to control; details: DU-145, 48 h, read-out: Activity; procedure, shortened: as §1
[27] = system: NCI-H522; experiment: Cytotoxicity against human NCI-H522 cells assessed as cell growth at 10 uM after 48 hrs by SRB assay relative to control; details: NCI-H522, 48 h, read-out: Activity

Compound | growth at 10 µM [1] | growth at 10 µM [2] | growth at 10 µM [3] | growth at 10 µM [4] | growth at 10 µM [5] | growth at 10 µM [6] | growth at 10 µM [7] | growth at 10 µM [8] | growth at 10 µM [9] | growth at 10 µM [10] | growth at 10 µM [11] | growth at 10 µM [12] | growth at 10 µM [13] | growth at 10 µM [15] | growth at 10 µM [16] | growth at 10 µM [17] | growth at 10 µM [18] | growth at 10 µM [19] | growth at 10 µM [20] | growth at 10 µM [21] | also measured
CSC1=Nc2c(c(C)c(C)n2CCCC(=O)O)C2=NC(=O)CN12 | 86% | 98% | 107% | 112% | 114% | 110% | 112% | 112% | 105% | 115% | 113% | 110% | 105% | 108% | 113% | 111% | 103% | 103% | 95% | 114% | growth at 10 µM [14]: 92%; growth at 10 µM [22]: 101%; growth at 10 µM [23]: 101%; growth at 10 µM [24]: 120%; growth at 10 µM [25]: 110%; growth at 10 µM [26]: 118%; growth at 10 µM [27]: 94%
CCOC(=O)CCCn1c2c(c(C)c1-c1ccccc1)C1=NC(=O)CN1C(SC)=N2 | 118% | 111% | 102% | 96% | 112% | 110% | 100% | 108% | 97% | 116% | 123% | 110% | 94% | 103% | 110% | 112% | 77% | 88% | 84% | 114% | growth at 10 µM [14]: 80%; growth at 10 µM [22]: 78%; growth at 10 µM [23]: 105%; growth at 10 µM [24]: 113%; growth at 10 µM [25]: 81%; growth at 10 µM [26]: 109%; growth at 10 µM [27]: 92%
CSC1=Nc2c(c(C)c(C)n2CCCC(=O)NCCc2cnc[nH]2)C2=NC(=O)CN12 | 107% | 109% | 101% | 171% | 117% | 106% | 111% | 111% | 99% | 109% | 127% | 104% | 101% | 95% | 165% | 96% | 97% | 101% | 94% | 109% | growth at 10 µM [14]: 91%; growth at 10 µM [22]: 101%; growth at 10 µM [23]: 94%; growth at 10 µM [24]: 114%; growth at 10 µM [25]: 87%; growth at 10 µM [26]: 149%; growth at 10 µM [27]: 83%
CSC1=Nc2c(c(C)c(-c3ccccc3)n2CCCN2CCN(C)CC2)C2=NC(=O)CN12 | 93% | 89% | 101% | 99% | 75% | 76% | 92% | 97% | 96% | 125% | 96% | 101% | 101% | 98% | 96% | 93% | 79% | 80% | 86% | 102% | growth at 10 µM [22]: 91%; growth at 10 µM [23]: 92%; growth at 10 µM [24]: 100%; growth at 10 µM [25]: 66%; growth at 10 µM [26]: 101%; growth at 10 µM [27]: 85%
